# PMC11437091 (Scientific Reports, 2024)
# Experiments:
# MCF7 cells = test: flow cytometry binding of EDBp-Cy5 to cells; type: cell-based; conditions: 1 µM, 37 °C, 60 min
# Summary of the method: (§1)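 Cells were grown in DMEM with 10% FBS at 37 °C and 5% CO2, then seeded at 1 × 10^6 cells/ml in 6-well plates. They were stained with 1 µM Cy5-labelled test compound, or a Cy5-labelled cyclic control peptide, for 60 min at 37 °C. Cells were washed three times with PBS and analysed by flow cytometry for Cy5 signal.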
# MDA-MB-231 cells = test: flow cytometry binding of EDBp-Cy5 to cells; type: cell-based; conditions: 1 µM, 37 °C, 60 min
# Summary of the method: as §1
# [1] = tested on: EDB-FN in MDA-MB-231 cells; test: confocal immunofluorescence colocalization with EDB-FN; type: cell-based; conditions: confocal microscopy, 1 µM, 37 °C, 2 h
# Summary of the method: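 MDA-MB-231 cells were seeded at 1 × 10^5 cells/ml in confocal dishes. They were incubated with 1 µM Cy5-labelled test compound for 2 h at 37 °C, washed six times with PBST, and fixed in 4% paraformaldehyde. Permeabilization used 0.25% Triton X-100 and blocking used 5% BSA for 30 min. Anti-EDB-FN mAb (1:1000) was applied overnight at 4 °C. Alexa Fluor 488 anti-rabbit (4 µg/mL) was applied 1 h at RT. Nuclei were stained with DAPI and imaged by confocal microscopy.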
# EMT6 cells = test: flow cytometry binding of EDBp-Cy5 to cells; type: cell-based; conditions: 1 µM, 37 °C, 60 min
# Summary of the method: as §1
# [2] = tested on: subcutaneous MDA-MB-231-luc tumor; test: NIRF imaging, subcutaneous tumor model mice; type: in vivo
# Summary of the method: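 Female BALB/c-nude mice, 6 weeks old, received 1 × 10^6 MDA-MB-231-luc cells s.c. in PBS with 30% matrigel. The Cy5-labelled test compound (1 µmol) was injected i.v. via tail vein. IVIS whole-body imaging at 48 h used excitation 640 nm and emission 680 nm. Luminescence was read from 10 min after i.p. luciferin 150 mg/kg. Organs and tumour were imaged ex vivo after euthanasia, with semiquantitative fluorescence intensity, n = 3.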
substance,measurement,setting,value
AVRTSAD-PEG4-K-Cy5 [EDBp-Cy5],cell binding ability,MCF7 cells,moderate
same,cell binding ability,MDA-MB-231 cells,high
same,colocalization with EDB-FN,[1],colocalized with EDB-FN
same,cell binding ability,EMT6 cells,moderate
same,enrichment in subcutaneous tumor (NIRF imaging),"[2]; 48 h after i.v. injection of 1 µmol, whole-body imaging",significantly enriched
same,ex vivo distribution in main organs and tumor (NIRF),"[2]; 48 h after injection, organs collected, n = 3",observed mainly in the kidney and subcutaneous tumor
